Assay results published in ChEMBL document CHEMBL1132294, “Derivatives of the new ring system indolo[1,2-c]benzo[1,2,3]triazine with potent antitumor and antimicrobial activity” (J Med Chem, 1999).
In brackets after ≈: the same amount, converted by molar mass.

Experiments:
KB [1] = assay: Antiproliferative activity against drug-resistant tumor cell line KB7D.; type: functional, cell-based; settings: Homo sapiens
Summary of the method: (§1)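 Solid-tumour and KB lines: exponentially growing cells seeded at 5×10⁴ cells/mL, allowed to adhere 16 h, then serial drug dilutions added. Viability by MTT after 4 days. Growth expressed as % of untreated controls, 50% inhibitory concentration by linear regression. Untreated cells undergo at least three rounds of multiplication.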

KB [2] = assay: Antiproliferative activity against drug-resistant tumor cell line KBCamp.; type: functional, cell-based; settings: Homo sapiens; summary of the method: as §1
KB [3] = assay: Antiproliferative activity against drug-resistant tumor cell line KBwt.; type: functional, cell-based; settings: Homo sapiens; summary of the method: as §1
KB [4] = assay: Antiproliferative activity against drug-resistant tumor cell line KBMDR.; type: functional, cell-based; settings: Homo sapiens; summary of the method: as §1
KB [5] = assay: Antiproliferative activity against drug-resistant tumor cell line KBV20C.; type: functional, cell-based; settings: Homo sapiens; summary of the method: as §1
Lymphoblastoid cell = assay: Cytotoxicity was evaluated against lymphoblastoid cell line.; type: functional; settings: Homo sapiens
Aspergillus fumigatus = assay: Antimycotic activity against Aspergillus fumigatus was evaluated as compound minimum inhibitory concentration at which no macroscopic signs of fungal growth were detected.; type: functional
WIL2-NS = assay: Antitumor activity was evaluated against lymphoma cell line Wil2-NS (human splenic B lymphoblastoid cells).; type: functional, cell-based
Summary of the method: (§2)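 Exponentially growing leukemia/lymphoma cells resuspended at 1×10⁵ cells/mL in RPMI with serial drug dilutions. Viability by MTT after 4 days at 37 °C. Concentration giving 50% growth inhibition versus untreated controls found by linear regression. Mean of at least three experiments.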

Trichophyton benhamiae = assay: Antimycotic activity against Trichophyton mentagrophytes was evaluated. MIC was defined as compound concentration at which no macroscopic signs of fungal growth were detected.; type: functional, Arthroderma benhamiae
Summary of the method: (§3)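 Yeast inocula from 30 h Sabouraud dextrose broth cultures at 37 °C, diluted to 5×10³ cells/mL. Dermatophyte inocula from 5-day cultures, homogenized and diluted to 0.05 OD₅₉₀/mL. Inocula added to medium with serial dilutions, incubated at 37 °C, read visually at 2 days (yeast) or 3 days (dermatophytes). Mean of at least three experiments.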

CCRF-SB = assay: Antitumor activity was evaluated against leukemia cell line CCRF-SB(human acute B lymphoblastic leukemia).; type: functional, cell-based; summary of the method: as §2
ACHN = assay: Antitumor activity was evaluated against human renal adenocarcinoma cell line ACHN.; type: functional, cell-based; summary of the method: as §1
IMR-32 = assay: Antitumor activity was evaluated against human neuroblastoma cell line IMR-32.; type: functional, cell-based; summary of the method: as §1
MT4 = assay: Antitumor activity was evaluated against leukemia cell line MT-4(human CD4+ T cells expressing the TAT gene of HTLV-1).; type: functional, cell-based; summary of the method: as §2
HT-29 = assay: Antitumor activity was evaluated against human colon adenocarcinoma cell line HT-29.; type: functional, cell-based; summary of the method: as §1
MOLT-4 = assay: Antitumor activity was evaluated against leukemia cell line MOLT-4(human acute T lymphoblastic leukemia); type: functional, cell-based; summary of the method: as §2
Homo sapiens [6] = organism: Homo sapiens; assay: In vitro Antiproliferative activity against peripheral blood lymphocytes (PBL) after stimulating PBL with PHA and then resuspending in IL-2-containing medium in the presence of compound.; type: functional
Summary of the method: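 PBL from HIV-negative donors, isolated on Ficoll-Hypaque and rested overnight. Stimulated with PHA 2.5 μg/mL for 24 h, diluted to 1×10⁵ cells/mL in medium with PHA, IL-2 50 U/mL and compound. Viable cells counted after 6 days. Mean ±SD of three experiments.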

Candida albicans = assay: Antimycotic activity against Candida albicans was evaluated as minimum inhibitory concentration of compound at which no macroscopic signs of fungal growth were detected; type: functional; summary of the method: as §3
5637 = assay: Antitumor activity was evaluated against human bladder carcinoma cell line 5637.; type: functional, cell-based; summary of the method: as §1
CHO-K1 = assay: Antitumor activity was evaluated against Chinese hamster ovary carcinoma cell line CHO-K1.; type: functional, cell-based; settings: Cricetulus griseus; summary of the method: as §1
Candida parapsilosis = assay: Antimycotic activity against Candida parapsilosis was evaluated as compound concentration at which no macroscopic signs of fungal growth were detected; type: functional; settings: Lodderomyces parapsilosis; summary of the method: as §3
Cryptococcus neoformans = assay: Antimycotic activity against Cryptococcus neoformans was evaluated. MIC was defined as compound concentration at which no macroscopic signs of fungal growth were detected.; type: functional; summary of the method: as §3
Candida tropicalis = assay: Antimycotic activity against Candida paratropicalis was evaluated. MIC was defined as compound concentration at which no macroscopic signs of fungal growth were detected.; type: functional; summary of the method: as §3
L1210 = assay: Antitumor activity was evaluated against leukemia cell line L1210 (mouse leukemia).; type: functional, cell-based; summary of the method: as §2
Homo sapiens [7] = organism: Homo sapiens; assay: In vitro Antiproliferative activity against peripheral blood lymphocytes (PBL) by treating PBL with compound for 3 days, then stimulating with PHA and then resuspending in compound free medium.; type: functional; settings: 72 h
Summary of the method: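 Resting donor PBL held at 1×10⁶ cells/mL and treated with compound for up to 3 days, then washed. Stimulated with PHA for 24 h, diluted to 1×10⁵ cells/mL in drug-free medium with PHA and IL-2. Viability read after 6 days at 37 °C. Mean ±SD of three experiments.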

[8] = test system: Mycobacterium tuberculosis; assay: Antibacterial activity was evaluated against Mycobacterium tuberculosis (clinical isolate 1104); type: functional
Summary of the method: (§4)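 Broth microdilution in Middlebrook 7H9 with 0.5% glycerol and 10% OADC, containing serial concentrations of compound (diluted in medium from a DMSO solution). Plates were incubated 9 days at 37 °C, and viable bacteria were read by MTT. MIC is the mean of at least three separate experiments.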

Shigella = assay: Antibacterial activity was evaluated against shigella.; type: functional
Summary of the method: (§5)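 Recent clinical isolates grown in nutrient broth, pH 7.2, inoculum 10³ bacterial cells/tube, with serial compound dilutions. […] Mean of at least three separate experiments.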

[9] = test system: Mycolicibacterium fortuitum; assay: Antibacterial activity was evaluated against Mycobacterium fortuitum.; type: functional
Summary of the method: (§6)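 Mycobacterial suspension (turbidity of 1 McFarland standard, 10⁸ CFU/mL) added to Middlebrook 7H9 with 0.5% glycerol, 10% OADC and serial compound dilutions. Incubated at 37 °C, 1 day for M. smegmatis and M. fortuitum, 9 days for MAC. Viable mycobacteria counted by MTT. MIC given as mean of at least three separate experiments.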

[10] = test system: Mycolicibacterium smegmatis; assay: Antibacterial activity was evaluated against Mycobacterium smegmatis; type: functional; summary of the method: as §6
[11] = test system: Mycobacterium tuberculosis; assay: Antibacterial activity was evaluated against Mycobacterium tuberculosis (ATCC); type: functional; summary of the method: as §4
Staphylococcus = assay: Antibacterial activity was evaluated against staphylococcus; type: functional; summary of the method: as §5
Mycobacterium = assay: Antibacterial activity was evaluated against MAC (Mycobacterium Avium Complex ); type: functional; summary of the method: as §6
Salmonella = assay: Antibacterial activity was evaluated against salmonella.; type: functional; summary of the method: as §5
Streptococcus = assay: Antibacterial activity was evaluated against streptococcus.; type: functional; summary of the method: as §5

SMILES: CC[C@@]1(O)C(=O)OCc2c1cc1n(c2=O)Cc2cc3ccccc3nc2-1 [CAMPTOTHECIN]
- IC50 (KB [1]): 35 nM
- IC50 (KB [2]): 1040 nM
- IC50 (KB [3]): 40 nM
- IC50 (KB [4]): 70 nM
- IC50 (KB [5]): 30 nM

SMILES: COc1cccc2c1C(=O)c1c(O)c3c(c(O)c1C2=O)C[C@@](O)(C(=O)CO)C[C@@H]3O[C@H]1C[C@H](N)[C@H](O)[C@H](C)O1 [DOXORUBICIN]
- CC50 (Lymphoblastoid cell): 60 nM
- MIC (Aspergillus fumigatus): > 2.5 µM
- IC50 (WIL2-NS): 20 nM
- MIC (Trichophyton benhamiae): > 2.5 µM
- IC50 (CCRF-SB): 10 nM
- IC50 (ACHN): 400 nM
- IC50 (IMR-32): 10 nM
- IC50 (MT4): 20 nM
- IC50 (HT-29): 50 nM
- IC50 (MOLT-4): 30 nM
- CC50 (Homo sapiens [6]): 40 nM
- MIC (Candida albicans): > 2.5 µM
- IC50 5637: 20 nM
- IC50 (CHO-K1): 400 nM
- MIC (Candida parapsilosis): > 2.5 µM
- MIC (Cryptococcus neoformans): > 2.5 µM
- MIC (Candida tropicalis): > 2.5 µM
- IC50 (L1210): 230 nM
- CC50 (Homo sapiens [7]): 90 nM

SMILES: COc1cc([C@@H]2c3cc4c(cc3[C@@H](O[C@@H]3O[C@@H]5CO[C@@H](C)O[C@H]5[C@H](O)[C@H]3O)[C@H]3COC(=O)[C@H]23)OCO4)cc(OC)c1O [ETOPOSIDE]
- IC50 (KB [1]): > 50000 nM
- IC50 (KB [2]): 1300 nM
- IC50 (KB [3]): 1450 nM
- IC50 (KB [4]): 26200 nM
- IC50 (KB [5]): > 50000 nM

SMILES: Clc1ccc(COC(Cn2ccnc2)c2ccc(Cl)cc2Cl)c(Cl)c1 (stereo not drawn) [MICONAZOLE]
- MIC (Trichophyton benhamiae): 0.9 µM (≈ 0.375 µg/mL)
- MIC (Candida albicans): 7.5 µM (≈ 3.12 µg/mL)
- MIC (Candida parapsilosis): 7.5 µM (≈ 3.12 µg/mL)
- MIC (Cryptococcus neoformans): 0.9 µM (≈ 0.375 µg/mL)
- MIC (Candida tropicalis): 0.9 µM (≈ 0.375 µg/mL)

SMILES: CN[C@@H]1[C@H](O[C@H]2[C@H](O[C@H]3[C@H](O)[C@@H](O)[C@H](N=C(N)N)[C@@H](O)[C@@H]3N=C(N)N)O[C@@H](C)[C@]2(O)C=O)O[C@@H](CO)[C@H](O)[C@H]1O [STREPTOMYCIN]
- MIC [8]: 2.9 µM (≈ 1.69 µg/mL)
- MIC (Shigella): 2.1 µM (≈ 1.22 µg/mL)
- MIC [9]: 4 µM (≈ 2.33 µg/mL)
- MIC [10]: 5 µM (≈ 2.91 µg/mL)
- MIC [11]: 5.4 µM (≈ 3.14 µg/mL)
- MIC (Staphylococcus): 4.2 µM (≈ 2.44 µg/mL)
- MIC (Mycobacterium): 7.4 µM (≈ 4.3 µg/mL)
- MIC (Salmonella): 8.6 µM (≈ 5 µg/mL)
- MIC (Streptococcus): 2.1 µM (≈ 1.22 µg/mL)

SMILES: CC[C@]1(O)C[C@H]2CN(CCc3c([nH]c4ccccc34)[C@@](C(=O)OC)(c3cc4c(cc3OC)N(C=O)[C@H]3[C@@](O)(C(=O)OC)[C@H](OC(C)=O)[C@]5(CC)C=CCN6CC[C@]43[C@@H]65)C2)C1 [VINCRISTINE]
- IC50 (KB [1]): 35 nM
- IC50 (KB [2]): 5 nM
- IC50 (KB [3]): 1 nM
- IC50 (KB [4]): 350 nM
- IC50 (KB [5]): 50 nM
